For eight molecules, inhibition, Activity and IC50 results are on record in ChEMBL document CHEMBL4842354, “Synthesis, structure-activity relationships, cocrystallization and cellular characterization of novel smHDAC8 inhibitors for the treatment of schistosomiasis” (Eur J Med Chem, 2021).

Molecules are shown by their SMILES.

HDAC1 (histone deacetylase 1), sequence (Q13547 whole entry): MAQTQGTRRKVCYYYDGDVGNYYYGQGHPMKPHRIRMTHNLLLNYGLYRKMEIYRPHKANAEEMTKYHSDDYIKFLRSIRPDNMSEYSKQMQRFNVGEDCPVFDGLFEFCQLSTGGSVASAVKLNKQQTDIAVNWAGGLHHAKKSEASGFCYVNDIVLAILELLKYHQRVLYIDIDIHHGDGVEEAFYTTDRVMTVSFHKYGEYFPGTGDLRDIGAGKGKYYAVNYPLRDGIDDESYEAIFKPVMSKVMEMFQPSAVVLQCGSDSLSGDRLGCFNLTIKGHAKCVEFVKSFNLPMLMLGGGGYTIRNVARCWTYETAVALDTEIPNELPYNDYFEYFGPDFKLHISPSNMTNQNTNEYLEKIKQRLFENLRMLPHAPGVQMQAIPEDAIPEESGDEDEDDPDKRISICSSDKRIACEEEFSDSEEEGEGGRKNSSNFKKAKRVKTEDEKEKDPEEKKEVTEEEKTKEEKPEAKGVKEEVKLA

The target of the first data set is T1, HDAC6 (protein deacetylase HDAC6) (Homo sapiens, UniProt Q9UBN7).
T1 sequence (Q9UBN7 whole entry): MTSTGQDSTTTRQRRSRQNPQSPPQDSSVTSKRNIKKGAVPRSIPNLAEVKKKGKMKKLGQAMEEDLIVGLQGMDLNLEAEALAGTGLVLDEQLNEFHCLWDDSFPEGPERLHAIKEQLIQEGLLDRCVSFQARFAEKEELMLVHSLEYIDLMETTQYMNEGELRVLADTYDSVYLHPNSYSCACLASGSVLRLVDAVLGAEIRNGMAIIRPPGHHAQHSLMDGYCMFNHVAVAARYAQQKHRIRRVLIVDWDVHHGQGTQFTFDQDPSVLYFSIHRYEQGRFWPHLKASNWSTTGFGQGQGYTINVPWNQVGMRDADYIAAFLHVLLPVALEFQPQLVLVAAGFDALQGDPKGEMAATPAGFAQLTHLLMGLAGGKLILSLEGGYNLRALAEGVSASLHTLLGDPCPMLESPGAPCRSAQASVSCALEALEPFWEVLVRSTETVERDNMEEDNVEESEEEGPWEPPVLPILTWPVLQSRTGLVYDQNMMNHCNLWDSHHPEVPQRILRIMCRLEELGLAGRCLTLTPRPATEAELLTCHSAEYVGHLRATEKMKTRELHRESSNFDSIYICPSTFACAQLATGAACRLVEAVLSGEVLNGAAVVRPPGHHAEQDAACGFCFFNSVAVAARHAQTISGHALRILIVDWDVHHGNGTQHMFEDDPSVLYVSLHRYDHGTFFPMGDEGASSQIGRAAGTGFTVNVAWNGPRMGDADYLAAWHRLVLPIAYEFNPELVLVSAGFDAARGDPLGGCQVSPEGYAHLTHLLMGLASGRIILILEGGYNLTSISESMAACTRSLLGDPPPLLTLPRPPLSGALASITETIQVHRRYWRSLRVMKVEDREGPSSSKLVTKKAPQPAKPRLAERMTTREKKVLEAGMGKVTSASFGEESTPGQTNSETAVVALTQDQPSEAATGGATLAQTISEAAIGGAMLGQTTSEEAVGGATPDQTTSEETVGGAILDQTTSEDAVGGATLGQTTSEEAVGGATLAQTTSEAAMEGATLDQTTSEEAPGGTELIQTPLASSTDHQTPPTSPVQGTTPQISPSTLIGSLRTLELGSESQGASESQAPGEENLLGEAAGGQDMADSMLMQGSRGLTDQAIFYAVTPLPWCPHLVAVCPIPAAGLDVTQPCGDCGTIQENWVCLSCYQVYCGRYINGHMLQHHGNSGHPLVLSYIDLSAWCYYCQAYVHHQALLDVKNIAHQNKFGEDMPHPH
The experiment in a line: Inhibition of recombinant human HDAC6 at 1 uM using ZMAL as substrate incubated for 90 mins by fluorescence based micro plate assay relative to control. Particulars: recombinant human HDAC6, probe ZMAL. The gist of the method:
(§1)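 Recombinant human HDAC1 or HDAC6 incubated 90 min at 37°C with ZMAL (Z-(Ac)Lys-AMC, 10.5 μM) and inhibitor. Developed with buffer containing trypsin (1 mg/mL) and TSA (2.75 μM), 20 min at 37°C. Fluorescence read at Ex 390/Em 460 nm.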
The term inhibition denotes the drop in the measured response relative to a control, in per cent. Take `COc1ccc(NC(=O)c2cc(C(=O)NO)ccc2OC)cc1`: the inhibition at 1.5 h, 1 µM was determined as 18%.
As to `O=C(NO)c1ccc(Cl)c(C(=O)Nc2ccc(Cl)cc2)c1`, the inhibition at 1.5 h, 1 µM worked out at 94%.

Another data set has as its system Schistosoma mansoni. Description: Antischistosomal activity against Schistosoma mansoni schistosomula at 10 uM incubated for 48 hrs by Alamar Blue assay. The format is functional.
Conditions: not given
The gist of the method: (§2)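 S. mansoni newly transformed schistosomula from mechanically transformed cercariae, 100 NTS/well in Medium 199 with 10% FCS, penicillin, streptomycin and rifampicin. Pre-cultured 3 h at 37°C, 5% CO2. Compounds from 20 mM DMSO stocks, final 10 or 20 μM. Alamar Blue added after 48 h exposure, then 24 h more. Resorufin read at Ex 530/Em 590 nm. Live and ethanol-killed larvae as controls; triplicate wells, two biological replicates.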
`CCOc1ccc(C(C)=O)cc1NC(=O)c1cccc(C(=O)NO)c1`: the Activity is 81%.
The same measure, in the same setting: then `COc1ccc(C(=O)NO)cc1NC(=O)c1ccc(-c2ccccc2)cc1`, with 64.8%; and `CCCOc1ccc(C(C)=O)cc1C(=O)Nc1cc(C(=O)NO)ccc1C`, with 45.2%; and `CSc1ccc(C(=O)NO)cc1NC(=O)c1ccc(-c2ccccc2)cc1`, with 57.4%.
On the same count and under the same terms, then `Cc1ccc(C(=O)NO)cc1C(=O)Nc1ccc(Cl)cc1`, with 69.1%.
`CCOc1ccc(C(=O)NO)cc1NC(=O)c1ccc(Cl)cc1Cl` displayed an Activity of 56.2%.
Take `COc1ccc(NC(=O)c2cc(C(=O)NO)ccc2OC)cc1`: the Activity is 91%.
On to `O=C(NO)c1ccc(Cl)c(C(=O)Nc2ccc(Cl)cc2)c1`, for which the Activity was found to be 77.6%.

In the next data set the target is Histone deacetylase 1 (Homo sapiens, UniProt Q13547). The experiment in a line: Inhibition of recombinant human HDAC1 using ZMAL as substrate incubated for 90 mins by fluorescence based micro plate assay.
Histone deacetylase 1, sequence (Q13547 whole entry): as the sequence (Q13547 whole entry) above
Conditions: not given
Broadly, the IC50 is the concentration that inhibits the measured activity by half. On to `CCOc1ccc(C(C)=O)cc1NC(=O)c1cccc(C(=O)NO)c1`, for which the IC50 amounted to 7.7 µM.
Same read-out and setting: as for `CCCOc1ccc(C(C)=O)cc1C(=O)Nc1cc(C(=O)NO)ccc1C`, the figure is 0.36 µM.
Same read-out and setting: as for `CSc1ccc(C(=O)NO)cc1NC(=O)c1ccc(-c2ccccc2)cc1`, the figure is 3.88 µM; as for `Cc1ccc(C(=O)NO)cc1C(=O)Nc1ccc(Cl)cc1`, 3.37 µM.
On the same count and under the same terms, as for `CCOc1ccc(C(=O)NO)cc1NC(=O)c1ccc(Cl)cc1Cl`, the figure is 21.1 µM.

The target in a further data set is HDAC1 (histone deacetylase 1) (Homo sapiens, UniProt Q13547). Description: Inhibition of recombinant human HDAC1 at 1 uM using ZMAL as substrate incubated for 90 mins by fluorescence based micro plate assay relative to control. The settings on record: recombinant human HDAC1, probe ZMAL. The gist of the method:
as §1
On to `COc1ccc(NC(=O)c2cc(C(=O)NO)ccc2OC)cc1`, for which the inhibition at 1.5 h, 1 µM came to 2%.
Same read-out and setting: then `O=C(NO)c1ccc(Cl)c(C(=O)Nc2ccc(Cl)cc2)c1`, with 20%.

Another data set deals with Schistosoma mansoni. Description: Antischistosomal activity against Schistosoma mansoni schistosomula at 20 uM incubated for 48 hrs by Alamar Blue assay. Type of data set: functional.
Conditions: not given
In outline:
as §2
(In general: Resazurin is reduced to fluorescent resorufin, in cell work by metabolically active cells.)
`CCOc1ccc(C(C)=O)cc1NC(=O)c1cccc(C(=O)NO)c1`: the Activity was 67.3%.
As to `COc1ccc(C(=O)NO)cc1NC(=O)c1ccc(-c2ccccc2)cc1`, the Activity came to 33.4%.
The same measure, in the same setting: as for `CCCOc1ccc(C(C)=O)cc1C(=O)Nc1cc(C(=O)NO)ccc1C`, the figure is 34%.
Same read-out and setting: then `CSc1ccc(C(=O)NO)cc1NC(=O)c1ccc(-c2ccccc2)cc1`, with 64.9%.
Take `Cc1ccc(C(=O)NO)cc1C(=O)Nc1ccc(Cl)cc1`: the Activity amounted to 50.2%.
On to `CCOc1ccc(C(=O)NO)cc1NC(=O)c1ccc(Cl)cc1Cl`, for which the Activity is listed as 56.4%.
Molecule `COc1ccc(NC(=O)c2cc(C(=O)NO)ccc2OC)cc1` displayed an Activity of 83.3%.
On the same count and under the same terms, then `O=C(NO)c1ccc(Cl)c(C(=O)Nc2ccc(Cl)cc2)c1`, with 62.3%.

The target of a further data set is T2, Histone deacetylase 8 (Schistosoma mansoni, UniProt A5H660).
T2 sequence (A5H660 whole entry): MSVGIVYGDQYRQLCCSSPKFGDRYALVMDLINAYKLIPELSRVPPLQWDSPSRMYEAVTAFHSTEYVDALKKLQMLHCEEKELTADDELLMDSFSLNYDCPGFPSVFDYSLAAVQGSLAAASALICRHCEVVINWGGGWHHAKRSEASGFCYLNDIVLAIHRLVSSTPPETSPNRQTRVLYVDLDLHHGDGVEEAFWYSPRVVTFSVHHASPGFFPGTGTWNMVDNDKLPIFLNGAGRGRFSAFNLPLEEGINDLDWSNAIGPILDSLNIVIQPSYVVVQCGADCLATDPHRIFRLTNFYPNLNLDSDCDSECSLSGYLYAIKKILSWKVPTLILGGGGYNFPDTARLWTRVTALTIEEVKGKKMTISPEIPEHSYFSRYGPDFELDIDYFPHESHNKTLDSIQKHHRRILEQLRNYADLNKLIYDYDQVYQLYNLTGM
The experiment in a line: Inhibition of Schistosoma mansoni HDAC8 using Fluor de Lys as substrate incubated for 90 mins by fluorescence method.
Conditions: not given
The gist of the method: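 Recombinant smHDAC8 or hHDAC8 (Romier lab) run to Fluor de Lys HDAC8 kit protocol. Substrate H2N-Arg-His-Lys(Ac)-Lys(Ac)-AMC at 50 μM with increasing inhibitor concentrations, 90 min at 37°C. Stop solution holding inhibitor plus trypsin, then 20 min at 37°C to release AMC. Fluorescence read at Ex 355/Em 460 nm.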
For `CCOc1ccc(C(C)=O)cc1NC(=O)c1cccc(C(=O)NO)c1`, half-maximal inhibition (IC50) required 0.16 µM.
The same measure, in the same setting: as for `COc1ccc(C(=O)NO)cc1NC(=O)c1ccc(-c2ccccc2)cc1`, the figure is 0.29 µM; as for `CCCOc1ccc(C(C)=O)cc1C(=O)Nc1cc(C(=O)NO)ccc1C`, 0.11 µM.
The same measure, in the same setting: as for `CSc1ccc(C(=O)NO)cc1NC(=O)c1ccc(-c2ccccc2)cc1`, the figure is 0.1 µM; as for `Cc1ccc(C(=O)NO)cc1C(=O)Nc1ccc(Cl)cc1`, 0.33 µM; as for `CCOc1ccc(C(=O)NO)cc1NC(=O)c1ccc(Cl)cc1Cl`, 0.1 µM.
`COc1ccc(NC(=O)c2cc(C(=O)NO)ccc2OC)cc1` showed an IC50 of 0.43 µM.

The next data set deals with HEK293. Description: Cytotoxicity against human HEK293 assessed as reduction in cell viability at 50 uM measured for 24 hrs by Alamar Blue assay. The format is cell-based. The settings on record: hek293, 24 h. In outline:
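HEK293 cells in DMEM with 10% FCS and 5 mM glutamine at 37°C, 5% CO2, seeded at 1.5×10^3 cells/well. Compounds added at 50 μM. AlamarBlue added after 24 h and incubated a further 21 h. Resorufin fluorescence read at Ex 530/Em 590 nm. Triplicates; daunorubicin positive control.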
For the molecule `CCOc1ccc(C(C)=O)cc1NC(=O)c1cccc(C(=O)NO)c1`, the Activity was 81.2%.
On the same count and under the same terms, as for `COc1ccc(C(=O)NO)cc1NC(=O)c1ccc(-c2ccccc2)cc1`, the figure is 12.3%; as for `CCCOc1ccc(C(C)=O)cc1C(=O)Nc1cc(C(=O)NO)ccc1C`, 68.8%.
Still for that read-out and setting: as for `CSc1ccc(C(=O)NO)cc1NC(=O)c1ccc(-c2ccccc2)cc1`, the figure is 82.3%; as for `Cc1ccc(C(=O)NO)cc1C(=O)Nc1ccc(Cl)cc1`, 67.6%; as for `CCOc1ccc(C(=O)NO)cc1NC(=O)c1ccc(Cl)cc1Cl`, 86.8%.
On the same count and under the same terms, then `COc1ccc(NC(=O)c2cc(C(=O)NO)ccc2OC)cc1`, with 94.5%; and `O=C(NO)c1ccc(Cl)c(C(=O)Nc2ccc(Cl)cc2)c1`, with 69.5%.

Another data set deals with T3, Protein deacetylase HDAC6 (Homo sapiens, UniProt Q9UBN7).
T3 sequence (Q9UBN7 whole entry): T1 sequence (Q9UBN7 whole entry)
Description: Inhibition of recombinant human HDAC6 using ZMAL as substrate incubated for 90 mins by fluorescence based micro plate assay.
Conditions: not given
Take `CCOc1ccc(C(C)=O)cc1NC(=O)c1cccc(C(=O)NO)c1`: the IC50 turned out to be 0.12 µM.
Same read-out and setting: then `COc1ccc(C(=O)NO)cc1NC(=O)c1ccc(-c2ccccc2)cc1`, with 0.39 µM; and `CCCOc1ccc(C(C)=O)cc1C(=O)Nc1cc(C(=O)NO)ccc1C`, with 0.02 µM.
Still for that read-out and setting: as for `CSc1ccc(C(=O)NO)cc1NC(=O)c1ccc(-c2ccccc2)cc1`, the figure is 1.5 µM; as for `Cc1ccc(C(=O)NO)cc1C(=O)Nc1ccc(Cl)cc1`, 0.6 µM.
On the same count and under the same terms, then `CCOc1ccc(C(=O)NO)cc1NC(=O)c1ccc(Cl)cc1Cl`, with 7.74 µM.

The next data set deals with T4, Histone deacetylase 8 (Homo sapiens, UniProt Q9BY41).
T4 sequence (Q9BY41 whole entry): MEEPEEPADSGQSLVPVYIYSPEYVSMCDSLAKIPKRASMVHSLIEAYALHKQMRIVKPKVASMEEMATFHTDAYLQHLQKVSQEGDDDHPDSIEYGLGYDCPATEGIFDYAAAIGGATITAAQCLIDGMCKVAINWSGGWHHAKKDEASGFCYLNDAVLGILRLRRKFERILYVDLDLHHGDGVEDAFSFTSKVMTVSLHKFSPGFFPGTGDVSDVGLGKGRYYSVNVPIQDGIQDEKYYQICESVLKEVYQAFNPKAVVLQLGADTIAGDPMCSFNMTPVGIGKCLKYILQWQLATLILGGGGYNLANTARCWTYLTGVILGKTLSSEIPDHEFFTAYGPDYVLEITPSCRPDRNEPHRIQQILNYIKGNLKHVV
Description: Inhibition of human recombinant HDAC8 using H2N-Arg-His-Lys(Ac)-Lys(Ac)-AMC as substrate after 90 mins by fluorescence based micro plate assay.
Conditions: not given
For `CCOc1ccc(C(C)=O)cc1NC(=O)c1cccc(C(=O)NO)c1`, the IC50 came out at 0.59 µM.
Same read-out and setting: then `COc1ccc(C(=O)NO)cc1NC(=O)c1ccc(-c2ccccc2)cc1`, with 0.13 µM; and `CCCOc1ccc(C(C)=O)cc1C(=O)Nc1cc(C(=O)NO)ccc1C`, with 0.14 µM.
On the same count and under the same terms, then `CSc1ccc(C(=O)NO)cc1NC(=O)c1ccc(-c2ccccc2)cc1`, with 0.22 µM; and `CCOc1ccc(C(=O)NO)cc1NC(=O)c1ccc(Cl)cc1Cl`, with 0.23 µM; and `COc1ccc(NC(=O)c2cc(C(=O)NO)ccc2OC)cc1`, with 0.27 µM.
